Measured values reported in ChEMBL document CHEMBL3120083, “Discovery of N-[4-[6-tert-butyl-5-methoxy-8-(6-methoxy-2-oxo-1H-pyridin-3-yl)-3-quinolyl]phenyl]methanesulfonamide (RG7109), a potent inhibitor of the hepatitis C virus NS5B polymerase” (J Med Chem, 2014).
Converted amounts (≈) assume the structure as drawn.

Key:
[1] = test system: Hepatitis C virus; experiment: Antiviral activity against Hepatitis C virus genotype 1b Con1 infected in human 2209-23 cells after 72 hrs by luciferase reporter gene assay in presence of 40% human serum; type: functional, organism-based, Hepacivirus hominis; details: isolate Con1, 2209-23, 72 h
[2] = test system: Hepatitis C virus; experiment: Antiviral activity against Hepatitis C virus genotype 1a H77 infected in human 2209-23 cells after 72 hrs by luciferase reporter gene assay in presence of 40% human serum; type: functional, organism-based, Hepacivirus hominis; details: genotype 1a H77, 2209-23, 72 h
[3] = Thermodynamic solubility of the compound; type: physicochemical; details: read-out: Therm_solubility
[4] = Inhibition of N-terminal 6xHis-tagged Hepatitis C virus genotype 1b Con1 NS5B polymerase containing 21-amino acid deletion at C-terminus expressed in Escherichia coli using radiolabeled UTP as substrate after 2 hrs by scintillation counting analysis; design: species or system Hepatitis C virus (isolate Con1)
Outline: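 GT-1b Con1 NS5B polymerase (NS5B570n-Con1) activity assay run with RNA template at 3 nM and enzyme at 3 nM. IC50 reported in nM.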

[5] = test system: Hepatitis C virus; experiment: Antiviral activity against Hepatitis C virus genotype 1a H77 infected in human 2209-23 cells after 72 hrs by luciferase reporter gene assay; type: functional, organism-based, Hepacivirus hominis; details: genotype 1a H77, 2209-23, 72 h
[6] = test system: Hepatitis C virus; experiment: Antiviral activity against Hepatitis C virus genotype 1b Con1 infected in human 2209-23 cells after 72 hrs by luciferase reporter gene assay; type: functional, organism-based, Hepacivirus hominis; details: isolate Con1, 2209-23, 72 h
Outline: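 Stable GT-1b Con1 subgenomic replicon cell line expressing a renilla luciferase reporter, used as the readout of inhibition. EC50 from luciferase signal, n 2.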

[7] = test system: Hepatocyte; experiment: Intrinsic clearance in rat hepatocytes assessed per 10^6 cells; type: ADME, cell-based
Outline: (§1)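 Suspended hepatocytes (about 1.0×10^6 cells/mL) in Williams' medium E with glutamine, antibiotics, insulin, dexamethasone and 10% FCS, 37 °C, 5% CO2, shaken at 900 rpm. Compound at 0.1–10.0 μM. Stopped with methanol plus internal standard at 2–180 min. Parent remaining by LC/MS/MS peak area ratio, in duplicate.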

[8] = test system: Hepatocyte; experiment: Intrinsic clearance in human hepatocytes assessed per 10^6 cells; type: ADME, cell-based; outline: as §1

| EC90 [1] [nM] | EC90 [2] [nM] | solubility thermodynamic [3] [µg/mL] | Structure (SMILES) | IC50 [4] [nM] | EC50 [5] [nM] | EC50 [6] [nM] | CLH [7] [uL/min/10^6 cells] | CLH [8] [uL/min/10^6 cells] |
| --- | --- | --- | --- | --- | --- | --- | --- | --- |
| 128 | 531 |  | COc1c(/C=C/c2ccc(NS(C)(=O)=O)cc2)cc(-c2cc(F)c[nH]c2=O)cc1C(C)(C)C |  |  |  |  |  |
|  |  | < 1 | COc1c(C(C)(C)C)cc(-c2ccc(C)[nH]c2=O)c2ncc(C#CCCNS(C)(=O)=O)cc12 | 5 | 341 |  |  |  |
|  |  |  | COc1c(C(C)(C)C)cc(-c2ccc[nH]c2=O)c2ncc(N3CC(CNS(C)(=O)=O)C3)cc12 | 3.5 | 532 |  |  |  |
|  |  | 66 (≈ 137 µM) | Cc1ccc(-c2cc(C(C)(C)C)cc3cc(N4CCCC(CNS(C)(=O)=O)C4)cnc23)c(=O)[nH]1 (centres undefined) | 625 | > 1000 |  |  |  |
|  |  |  | COc1c(C(F)(F)F)cc(-n2ccc(=O)[nH]c2=O)c2ncc(-c3ccc(NS(C)(=O)=O)cc3)cc12 |  | 821 | 57 | 1.8 | 1.5 |
|  |  |  | COc1c(CC(F)(F)F)cc(-n2ccc(=O)[nH]c2=O)c2ncc(-c3ccc(NS(C)(=O)=O)cc3)cc12 |  | 839 | 119 | 3.7 | 0.8 |
|  |  |  | COc1c(C2(C(F)F)CC2)cc(-n2ccc(=O)[nH]c2=O)c2ncc(-c3ccc(NS(C)(=O)=O)cc3)cc12 |  | 95 | 16 | 1.7 | 0.1 |
|  |  |  | COc1c(C(C)(C)C)cc(-c2cc(F)c[nH]c2=O)c2ncc(-c3ccc(NS(C)(=O)=O)cc3)cc12 |  | 3.8 | 3.5 |  |  |
|  |  |  | CC(C)(C)c1cc(-c2cc(F)c[nH]c2=O)c2ncc(-c3ccc(NS(C)(=O)=O)cc3)cc2c1 |  | 25 | 16 |  |  |

| Structure (SMILES) | EC90 [1] [nM] | EC90 [2] [nM] | solubility thermodynamic [3] [µg/mL] | IC50 [4] [nM] | EC50 [5] [nM] | EC50 [6] [nM] | CLH [7] [uL/min/10^6 cells] | CLH [8] [uL/min/10^6 cells] |
| --- | --- | --- | --- | --- | --- | --- | --- | --- |
| COc1c(C(C)(C)C)cc(-c2ccc[nH]c2=O)c2ncc(N3CC[C@H](CNS(C)(=O)=O)C3)cc12 |  |  | 11 (≈ 22.7 µM) | 0.2 | 7.9 |  |  |  |
